Data set [1] deals with Human immunodeficiency virus 1. Briefly: Antiviral activity against HIV1 NL4-3 harboring M46I/V82F/I84V amino acid substitution in protease encoding region infected in human MT4 cells assessed as inhibition of p24 Gag protein production selected at 5 uM of ritonavir by ELISA. The settings on record: Human immunodeficiency virus 1, NL4-3, MT4. Type of data set: functional, organism-based. In outline:
(§1)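 HIV-1NL4-3 (500 TCID50s) was passaged in MT-4 cells, starting at 0.01–0.03 µM PI and raising the drug generally two- to threefold as virus propagated. Cell-free passage used day-7 supernatants. Variants were then tested in MT-4 cells (10^5/ml) with 100 TCID50s, with or without drug, at 37°C. Day-7 p24 Gag was read by chemiluminescent immunoassay; EC50 vs drug-free control; triplicate.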
Background: In an ELISA, binding on a coated surface is turned into a signal by an enzyme label.

Data set [2] concerns Human immunodeficiency virus 1. The data set is described as follows: Ratio of EC50 for HIV1 TM harboring L10I/K14R/R41K/M46L/I54V/L63P/A71V/V82A/L90M/I93L in protease encoding region to EC50 for HIV1 ERS104pre. Type of data set: functional. In outline: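 PHA-stimulated PBMs (10^6/ml) infected with 50 TCID50s of primary HIV-1 isolate and cultured with 10-fold serial drug dilutions. Day 7 supernatant p24 Gag measured by chemiluminescent enzyme immunoassay. […] Triplicate. Ratio is resistant isolate EC50 over reference isolate EC50.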

Data set [3] relates to Human immunodeficiency virus 1. The data set is described as follows: Ratio of EC50 for HIV1 JSL harboring L10I/L24I/L33F/E35D/M36I/N37S/M46L/I54V/R57K/I62V/L63P/A71V/G73S/82A in protease encoding region to EC50 for HIV1 ERS104pre. The format is functional.
The test system of data set [4] is Human immunodeficiency virus 1. The data set is described as follows: Antiviral activity against HIV1 NL4-3 infected in human MT4 cells assessed as inhibition of p24 gag protein production by ELISA. Type of data set: functional, organism-based. Conditions: Human immunodeficiency virus 1, NL4-3, MT4. In outline:
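MT-4 cells (10^5/ml) were infected with 100 TCID50s of HIV-1 and cultured at 37°C with or without various drug concentrations. On day 7, supernatant p24 Gag was measured by automated chemiluminescent enzyme immunoassay. […] Assays were run in triplicate.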

For data set [5], the system named is Human immunodeficiency virus 1. The data set is described as follows: Ratio of EC50 for HIV1 NL4-3 harboring L23I/K43I/M46I/I50L/G51A/A71V amino acid substitution in protease encoding region to EC50 for HIV1 NL4-3. Type of data set: functional. In outline:
(§2)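 MT-4 cells (10^5/ml) infected with 100 TCID50s of PI-selected HIV-1NL4-3 variants or the parental strain, with or without serial drug concentrations, at 37°C. Day 7 supernatant p24 Gag measured by chemiluminescent enzyme immunoassay. […] Triplicate. Ratio is variant EC50 over wild-type EC50.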

Data set [6] can be described thus: Selectivity index, ratio of CC50 for human MT2 cells to EC50 for HIV1 LAI. Type of data set: toxicity, cell-based. The settings on record: read-out: Selectivity Index.
The subject of data set [7] is Human immunodeficiency virus 1. Briefly: Antiviral activity against HIV1 NL4-3 harboring L10F/L24I/M46I/L63P/A71V/G73S/V82T amino acid substitution in protease encoding region infected in human MT4 cells assessed as inhibition of p24 Gag protein production selected at 5 uM of indinavir by ELISA. The format is functional, organism-based. The settings on record: Human immunodeficiency virus 1, NL4-3, MT4. In outline:
as §1

Data set [8] concerns Human immunodeficiency virus. The data set is described as follows: Antiviral activity against HIV1 LAI infected in human MT2 cells after 7 days by MTT assay. Conditions: Human immunodeficiency virus 1, LAI, MT2, 168 h. Type of data set: functional, organism-based. For orientation: Tetrazolium assays rely on reduction of a dye to a coloured formazan, in cell work by metabolically active cells.

In data set [9] the test system is Human immunodeficiency virus 1. Briefly: Ratio of EC50 for HIV1 A harboring L10I/I15V/E35D/N37E/K45R/I54V/L63P/A71V/V82T/L90M/I93L/C95F in protease encoding region to EC50 for HIV1 ERS104pre. The format is functional.
In data set [10] the test system is Human immunodeficiency virus 1. Briefly: Ratio of EC50 for HIV1 NL4-3 harboring L10F/L24I/M46I/L63P/A71V/G73S/V82T amino acid substitution in protease encoding region to EC50 for HIV1 NL4-3. Type of data set: functional. In outline:
as §2

Data set [11] relates to Human immunodeficiency virus 1. Briefly: Ratio of EC50 for HIV1 NL4-3 harboring M46I/V82F/I84V amino acid substitution in protease encoding region to EC50 for HIV1 NL4-3. The format is functional. Put shortly:
as §2

Data set [12] relates to Human immunodeficiency virus 1. Briefly: Ratio of EC50 for HIV1 NL4-3 harboring L10F/L33F/M46I/I47V/Q58E/V82I/I84V/I85V amino acid substitution in protease encoding region to EC50 for HIV1 NL4-3. The format is functional. Put shortly:
as §2

For data set [13], the system named is Human immunodeficiency virus 1. The data set is described as follows: Antiviral activity against HIV1 G harboring L10I/V11I/T12E/I15V/L19I/R41K/M46L/L63P/A71T/V82A/L90M in protease encoding region infected in human PHA-PBC assessed as inhibition of p24 Gag protein production by ELISA. The format is functional, organism-based. The settings on record: Human immunodeficiency virus 1, G. In outline:
(§3)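 Phytohemagglutinin-stimulated PBMs (10^6/ml) infected with 50 TCID50s of each primary isolate, cultured with or without drug in 10-fold serial dilutions. On day 7, supernatant p24 Gag was measured by automated chemiluminescent enzyme immunoassay. […] Triplicate.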

In data set [14] the test system is Human immunodeficiency virus 1. Briefly: Antiviral activity against HIV1 JSL harboring L10I/L24I/L33F/E35D/M36I/N37S/M46L/I54V/R57K/I62V/L63P/A71V/G73S/82A in protease encoding region infected in human PHA-PBC assessed as inhibition of p24 Gag protein production by ELISA. Conditions: Human immunodeficiency virus 1, JSL. Type of data set: functional, organism-based. In outline:
as §3

Data set [15] concerns Human immunodeficiency virus 1. Briefly: Antiviral activity against HIV1 MM harboring L10I/K43T/M46L/I54V/L63P/A71V/V82A/L90M/Q92K in protease encoding region infected in human PHA-PBC assessed as inhibition of p24 Gag protein production by ELISA. Type of data set: functional, organism-based. The settings on record: Human immunodeficiency virus 1, MM. Put shortly:
as §3

For data set [16], the system named is Human immunodeficiency virus 1. Briefly: Ratio of EC50 for indinavir to compound against HIV1 NL4-3 harboring I84V mutation in protease encoding region infected in human […] cells. The format is functional.
The subject of data set [17] is Human immunodeficiency virus 1. The data set is described as follows: Ratio of EC50 for ritonavir to compound against HIV1 NL4-3 harboring I85V mutation in protease encoding region infected in human […] cells. Type of data set: functional.
The subject of data set [18] is Human immunodeficiency virus 2. The data set is described as follows: Antiviral activity against HIV2 EHO infected in human MT2 cells after 7 days by MTT assay. Type of data set: functional, organism-based. Conditions: Human immunodeficiency virus 2, EHO, MT2, 168 h.
Data set [19] concerns Human immunodeficiency virus 1. The data set is described as follows: Antiviral activity against HIV1 NL4-3 harboring V82I/I85V mutation in protease encoding region infected in human […] cells assessed as inhibition of p24 Gag protein production by ELISA. Conditions: Human immunodeficiency virus 1, NL4-3. Type of data set: functional, organism-based. Put shortly: (§4)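 Protease PCR fragments (ApaI/SmaI) were cloned into pHIV-1NLSma, and virions were harvested from transfected 293T cells over 48 h. MT-4 target cells (10^5/ml) were infected with 100 TCID50s, with or without drug, at 37°C. Day-7 supernatant p24 Gag was read by chemiluminescent enzyme immunoassay.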

In data set [20] the test system is Human immunodeficiency virus 1. The data set is described as follows: Ratio of EC50 for ritonavir to compound against HIV1 NL4-3 harboring I84V/I85V mutation in protease encoding region infected in human […] cells. Type of data set: functional.
In data set [21] the test system is Human immunodeficiency virus 1. The data set is described as follows: Antiviral activity against HIV1 NL4-3 harboring L10F mutation in protease encoding region infected in human […] cells assessed as inhibition of p24 Gag protein production by ELISA. Conditions: Human immunodeficiency virus 1, NL4-3. Type of data set: functional, organism-based. In outline:
as §4

Data set [22] relates to Human immunodeficiency virus 1. Briefly: Antiviral activity against HIV1 NL4-3 harboring I50V mutation in protease encoding region infected in human […] cells assessed as inhibition of p24 Gag protein production by ELISA. Type of data set: functional, organism-based. Conditions: Human immunodeficiency virus 1, NL4-3. In outline:
as §4

As a reminder, the pEC50 is the negative decadic logarithm of the EC50, by convention in mol/L.

pEC50: −log10 of the molar value. Bounds are passed on as bounds.

Turning to `CC(C)(C)NC(=O)[C@@H]1C[C@@H]2CCCC[C@@H]2CN1C[C@@H](O)[C@H](Cc1ccccc1)NC(=O)[C@H](CC(N)=O)NC(=O)c1ccc2ccccc2n1`, the pEC50 is 8.00 in data set [1]; 8.10 in data set [4]; 7.66 in [7]; 7.85 in data set [8]; 7.57 in data set [13]; 6.49 in data set [14]. Further, the “Ratio EC50” value was 30 in [2]; 36 in data set [3]; 4 in [5]; 11 in [9]; 3 in [10]; 1 in [11]. Further, the “Ratio EC50” value in data set [12] is on record as 1. In addition, in data set [6], the selectivity ratio is 710.

Consider `CC(C)CN(C[C@@H](O)[C@H](Cc1ccccc1)NC(=O)O[C@H]1CCOC1)S(=O)(=O)c1ccc(N)cc1`, for which the pEC50 in data set [1] was 6.37; in [4], 7.55; in data set [7], 6.59; in [8] it was 7.48; in data set [15], 6.40; in data set [13], 6.64. For the same molecule, in data set [14], the pEC50 is 6.18. Further, the “Ratio EC50” value in data set [2] was 14; in [3], 26; in data set [5] it was 6; in [9], 6; in data set [10], 9; in [11], 15. Also, the “Ratio EC50” value in data set [12] is recorded as 8. For the same molecule, in data set [6], the selectivity ratio was more than 3000.

`COc1ccc(S(=O)(=O)N(C[C@@H]2CCC(=O)N2)C[C@@H](O)[C@H](Cc2ccccc2)NC(=O)O[C@@H]2C[C@@H]3CCO[C@@H]3C2)cc1`: the negative-log EC50 (pEC50) in [1] was 7.11; in data set [4], 7.64; in data set [7], 7.33; in [8], 7.55; in [18], 6.22; in data set [15] it was 7.39. The pEC50 in data set [19] is 7.46; in data set [13], 7.55; in data set [21] it was 7.43; in data set [14] it was 7.37; in data set [22], 7.82. Also, the “Ratio EC50” value in data set [2] is given as 1; in data set [16], 2.2; in data set [3], 2; in data set [5], 1; in data set [9], 1; in data set [17], 2.1. Further, the “Ratio EC50” value in [10] is listed as 2; in data set [11], 3; in [12], more than 43; in data set [20], 14.8. For the same molecule, the selectivity ratio in data set [6] was more than 3600.

`CC(C)(C)NC(=O)[C@@H]1CN(Cc2cccnc2)CCN1C[C@@H](O)C[C@@H](Cc1ccccc1)C(=O)N[C@H]1c2ccccc2C[C@H]1O.O`: the pEC50 is 6.52 in data set [1]; 7.85 in data set [4]; less than 6.00 in [7]; 7.36 in data set [8]; less than 6.00 in [15]; 6.47 in [13]. The pEC50 in data set [14] was less than 6.00. Besides, the “Ratio EC50” value in data set [2] is given as more than 48; in data set [3], more than 48; in data set [5] it was 24; in data set [9] it was more than 48; in data set [10], more than 71; in [11], 21. Also, the “Ratio EC50” value in data set [12] is reported as 3. Besides, in [6], the selectivity ratio is 1600.

In the case of `Cc1c(O)cccc1C(=O)N[C@@H](CSc1ccccc1)[C@H](O)CN1C[C@H]2CCCC[C@H]2C[C@H]1C(=O)NC(C)(C)C`, the pEC50 in [1] is 6.62; in [7], 6.19; in data set [8] it was 7.64; in data set [15], less than 6.00; in data set [13], 6.64; in data set [14], less than 6.00. In addition, the “Ratio EC50” value in [2] was more than 63; in data set [3] it was more than 63; in data set [5], 12; in data set [9] it was 21; in data set [10], 36; in [11], 13. In addition, the “Ratio EC50” value in [12] is listed as 1.

The values are drawn from ChEMBL document CHEMBL1649117, “GRL-02031, a novel nonpeptidic protease inhibitor (PI) containing a stereochemically defined fused cyclopentanyltetrahydrofuran potent against multi-PI-resistant human immunodeficiency virus type 1 in vitro” (Antimicrob Agents Chemother, 2009).
